Data on 96 compounds can be found in ChEMBL document CHEMBL4513216, “Probing the Open Global Health Chemical Diversity Library for Multistage-Active Starting Points for Next-Generation Antimalarials” (ACS Infect Dis, 2020).

The series in a line: Toxicity liver stage against HepG2, at 10uM. Format: cell-based. More on the design: test concentration 10 uM, cell line HepG2-A16-CD81EGFP. The note with it: human, HepG2-A16-CD81EGFP cells; read-out: INHIBITION
The method, boiled down:
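Uninfected HepG2-A16-CD81EGFP cells, 3 × 10^3 per well, 1536-well, plated on prespotted compound at 10 μM final, parasite-free screening media added to match infected plates; puromycin 10 μM positive, DMSO 0.5% negative; run in parallel with 48 h PbLuc assay at 37 °C, 5% CO2; viability by CellTiter-Glo luminescence, normalized to controls.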
As to `Cc1ccnn1C(C)C(=O)Nc1cc(-c2ccncc2)[nH]n1` (stereo unspecified), the cytotoxicity at 10 µM is -10.7%.

Take `CS(=O)(=O)NC[C@H]1OC[C@@H](NC2CCC(F)(F)CC2)[C@@H]1O`: the cytotoxicity at 10 µM amounted to 0.644%. The result for `Cn1c(C2CC2)nc2c1CCN(CCOc1ccc(C#N)cc1)C2` reads -9.39%. The result for `O=C(c1cnccn1)N1CCC(Oc2ncccc2Cl)CC1` reads 0.566%; that for `Cc1ccc(N2CCC3(CCCN(C(=O)c4cnccn4)C3)C2)nn1` (stereo unspecified), 1.14%. Take `CN(C)C(=O)COC1COC2(CCN(c3cnccn3)CC2)C1` (stereo unspecified): the cytotoxicity at 10 µM was -6.29%. With `O=C1CC2(CCCCN2C(=O)c2ccco2)CN1c1cccnc1` (stereo unspecified), the cytotoxicity at 10 µM was -1.69%. Under `CCC=C(C)C(=O)NCc1ccnc(OC2CCOCC2)c1` stands 5.48%. The result for `CC(C)Nc1nc(O)cc(C2CC(=O)N(C3CCCCC3)C2)n1` (stereo unspecified) reads 4.5%. Turning to `CC(=O)NCC1(COc2cnccn2)C[C@@H](O)[C@@H](O)C1` (stereo partly specified), the cytotoxicity at 10 µM came out at 1.47%. As for `CC(NCc1ccc(C(N)=O)cc1)c1ccc(Cl)c(Cl)c1` (stereo unspecified), the cytotoxicity at 10 µM came out at 8.8%.

As to `Cc1oncc1C(=O)N1CCC2(C1)CN(c1cccnc1)C(=O)CN2C` (stereo unspecified), the cytotoxicity at 10 µM was -5.26%.

Regarding `O=C(CCCc1nc2ccccc2[nH]1)N1CCCC1c1ccccn1` (stereo unspecified), the cytotoxicity at 10 µM came out at 0.219%.

Regarding `CCO[C@@H]1CCN(C(=O)c2cnc(C)cn2)[C@@H]1Cc1cnn(C)c1`, the cytotoxicity at 10 µM was -72.7%. Under `COCCC(=O)N1CCCC(CCc2ccc(F)c(F)c2)C1` (stereo unspecified) stands -2.59%.

For `COc1cccc(CN2CCN(C(=O)CN3CCOCC3)CC2)n1`, the cytotoxicity at 10 µM is -5.7%. Under `O=S(=O)(CCN1CCc2c(ncn2C2CC2)C1)c1ccccc1` stands -14.5%.

Turning to `COCc1nc(C(=O)NS(=O)(=O)c2ccc(F)cc2F)cs1`, the cytotoxicity at 10 µM was -8.51%.

For `Cc1cccc(SC2CCN(C(=O)CCNS(C)(=O)=O)CC2)c1`, the cytotoxicity at 10 µM was 1.2%. The result for `Cc1cccc2[nH]c(C3CCN(C(=O)c4c[nH]c(=O)[nH]c4=O)CC3)nc12` reads 8.59%; that for `CC(c1ccccn1)N(C)C(=O)CN1CCN(c2ccccn2)CC1` (stereo unspecified), 5.1%; that for `CC(C)(O)c1cn(C2CCN(C(=O)CCC(F)(F)F)CC2)nn1`, 1.93%. The result for `Nc1ccc(CC2CCCN(Cc3c[nH]cn3)C2)nn1` (stereo unspecified) reads -0.701%; that for `N#CCCN(Cc1ccco1)C(=O)COC1CCCCC1`, 6.35%; that for `Cc1ccc(C(CNCc2nccn2C)N2CCOCC2)s1` (stereo unspecified), -1.76%. Under `O=C(NCCn1nc(C2CCNC2)c2cccnc21)c1ccccn1` (stereo unspecified) stands -25.7%. For `Cc1ccc2c(c1)C(NCc1nccn1Cc1ccccc1)CCCO2` (stereo unspecified), the cytotoxicity at 10 µM came out at 1.26%. The result for `c1ccc2[nH]c(C3CCN(Cc4nc(C5CC5)no4)CC3)cc2c1` reads 9.02%; that for `COc1cccc(C(=O)N2CCc3ncnc(C)c3CC2)c1`, -12.6%. Under `Cc1ncc(C(=O)N2C[C@@H]3CC[C@H]2CN(S(=O)(=O)N(C)C)C3)c(C)n1` stands 16.9%.

Turning to `COc1cc(C)nc(N2CCN(C(=O)c3ccn(C)c(=O)c3)CC2)n1`, the cytotoxicity at 10 µM was -12.8%. Under `CC(=O)Nc1nc2c(s1)C1(CCCC1)Nc1ccccc1S2` stands -9.99%. Regarding `Cc1csc(CNCc2c(C)nn(C)c2N2CCOCC2)n1`, the cytotoxicity at 10 µM is -9.07%. Regarding `O=C(CC1C=CCC1)N1CCc2ncnc(NCc3ccon3)c2CC1` (stereo unspecified), the cytotoxicity at 10 µM worked out at 22.8%. Under `CC(C)Sc1ccc(C(C)NC(=O)CNS(C)(=O)=O)cc1` (stereo unspecified) stands 3.92%. Regarding `Cc1nc(C)c(C(C)NCc2c(C)nn(CC(C)C)c2N(C)C)s1` (stereo unspecified), the cytotoxicity at 10 µM was -2.49%. Under `COc1ncnc2c1CCN(Cc1nccs1)CC2` stands 8.73%; under `CCc1nnc(C(C)N2CCC(NC(=O)C3CCCCC3)CC2)o1` (stereo unspecified), -8.35%; under `Cc1nc(C)n(C2CCCN(C(=O)c3cc4ccccc4n3C)C2)n1` (stereo unspecified), -4.5%. The result for `CCCS(=O)(=O)N1CCC(Oc2ccc(C#N)cc2)CC1` reads 3.82%; that for `COc1ccc(-c2nc(CN3CC(n4nc(C)cc4C)C3)no2)cc1`, -3.88%; that for `Cc1ncc(CNC(=O)Cc2cccs2)c(C2CCCN2C)n1` (stereo unspecified), -0.279%.

As for `Nc1cc(-c2c[nH]nc2C2CCCN2S(=O)(=O)c2ccccc2)ccn1` (stereo unspecified), the cytotoxicity at 10 µM is 6.34%.

With `CSCCC(=O)N1CC[C@@H](N2CCN(c3ccccc3F)CC2)[C@H](O)C1`, the cytotoxicity at 10 µM was -91.4%. The result for `COCCC1(CO)CCCN(C(=O)c2cccnc2OC)C1` (stereo unspecified) reads -47.8%; that for `CC(=O)N1CCCC1c1nnn2cc(-c3ccncc3)ccc12` (stereo unspecified), 7.28%; that for `CNC(=O)Nc1cnc2cc(Cl)ccc2c1O`, -30%. The result for `CCOc1ccc(NC(=O)c2cnc(N3CCCC3)nc2C)cc1` reads -7.81%; that for `CCN(C)C(=O)c1ccnn1-c1ccc2ccccn12`, 6.71%; that for `CC(C)Nc1ncnc2c1CCN(C(=O)c1ccccc1F)CC2`, -86.7%. The result for `COCc1cccc(CNC(=O)CN2CCCC2c2noc(C)n2)c1` (stereo unspecified) reads 0.762%.

In the case of `CC(C)c1nccn1C1CCCN(C(=O)c2cccc3[nH]ncc23)C1` (stereo unspecified), the cytotoxicity at 10 µM was -0.35%. The result for `O=C(NCCc1ccccc1)C1CCN(C(=O)Cn2cncn2)C1` (stereo unspecified) reads 2.55%. Consider `Cc1nc(N2CCC3(CCCN(CC4CC4)C3=O)C2)c2sccc2n1` (stereo unspecified), for which the cytotoxicity at 10 µM came out at 42%.

Regarding `CNC(=O)Cn1cc(C#N)c(=O)c2cc(Br)ccc21`, the cytotoxicity at 10 µM amounted to 23.7%. The result for `O=C(c1ccc[nH]1)N1CCOC2(COCCN(c3cncnc3)C2)C1` (stereo unspecified) reads 7.7%; that for `O=C(c1ccno1)N1CCCC(c2ncncc2-c2ccncc2)C1` (stereo unspecified), -19.9%; that for `CC(c1nccs1)N(C)Cc1ccc(CCC(C)(C)O)cc1` (stereo unspecified), 2.55%. The result for `CC1CCN(C(=O)c2cnc3cc(C(=O)N(C)C)n(C)c3c2)CC1` reads 6.14%; that for `Cn1ccnc(Sc2ccc(O)cc2)c1=O`, 6.64%; that for `COC[C@]1(O)CCN(C2CCN(c3ccc(F)c(F)c3)CC2)CC1(C)C`, -3.85%. Under `O=C1CCC2(CCCN(C(=O)c3ccc[nH]3)C2)CN1Cc1cccnc1` (stereo unspecified) stands 9.88%; under `COc1ccc(OC)c(CCC(=O)Nc2cc(C)n[nH]2)c1`, 7.3%. As for `CCN(CC1CCOC1)C(=O)c1ccc(-c2ccsc2)nc1C` (stereo unspecified), the cytotoxicity at 10 µM came to 6.39%. The result for `CN(Cc1ccco1)[C@@H]1CN(C(=O)c2ccnnc2)[C@@H]2CCCO[C@H]12` reads -7.93%; that for `COc1ccccc1C(O)CNC(=O)Nc1ccccn1` (stereo unspecified), -11.9%; that for `Cc1n[nH]c(C2CN(CCc3cccs3)CCO2)n1` (stereo unspecified), -15.8%. Turning to `O=C1N(CC2CC2)CCC12CCN(CC1CC1)CC2`, the cytotoxicity at 10 µM was found to be 7.07%. Under `O=S(=O)(c1ccc(Cl)cc1)N1C[C@@H]2CCN[C@@H]2C1` stands -1.89%; under `CCn1cc(NC(=O)NCC(O)CN2CCCCC2)cn1` (stereo unspecified), 3.75%; under `Cn1cc(C(=O)N2CCCC(n3cncn3)C2)ccc1=O` (stereo unspecified), -5.03%. The result for `CC1c2ncc(COc3cccnc3)n2CCN1C(=O)C1=CCCC1` (stereo unspecified) reads -2.59%.

On to `CC(=O)N1CCc2[nH]cnc2C1C1=CCCN(CCn2cccc2)C1` (stereo unspecified), for which the cytotoxicity at 10 µM worked out at 0.375%. For the compound `O=C(CC1CCN(c2cccnn2)CC1)NCCO`, the cytotoxicity at 10 µM was found to be 0.308%.

With `CN(C)c1ncccc1CNS(=O)(=O)c1ccc(F)c(F)c1`, the cytotoxicity at 10 µM was -7.18%. The result for `CC(C)(C)c1coc([C@@H]2COCCN2Cc2cnc3ccccc3c2)n1` reads 10.9%; that for `CC(C)c1csc(C2CCCN(C(=O)c3ccc[nH]3)C2)n1` (stereo unspecified), -48.6%. Turning to `Cc1cc(C)n(C2CCCN(C(=O)Cn3ccc(=O)n(C)c3=O)C2)n1` (stereo unspecified), the cytotoxicity at 10 µM worked out at 0.437%. The result for `Cc1n[nH]c(C)c1CCNC(=O)Nc1ccc2c(c1)COC2` reads -20.4%; that for `COCC(=O)N1CCC2(CC(=O)N(c3cccc(F)c3)C2)C1` (stereo unspecified), -156%; that for `CNC(=O)[C@@H]1C[C@H]2CN(Cc3ccc(C)o3)C[C@H]2N1C(C)=O`, -103%.

Regarding `CN(CC1CC1)C(=O)Cc1csc(-c2ncccn2)n1`, the cytotoxicity at 10 µM was found to be 4.56%.

`Cc1nc(CN(C)C2CCN(CCCOc3ccccc3C)C2)no1` (stereo unspecified): the cytotoxicity at 10 µM is 2.24%. As to `O=C(CCN1CCCC1)N1CC[C@@H](c2ccc3ccccc3c2)[C@H](O)C1`, the cytotoxicity at 10 µM is 2.97%. On to `OCCN(Cc1ccncc1)CC1(c2ccc(Cl)cc2)CCCC1`, for which the cytotoxicity at 10 µM was 13.8%. Under `c1coc(CNc2nnc(Cc3ccsc3)o2)c1` stands -2.28%; under `CC(C)Oc1cccc(C(=O)C2CCCN(C(=O)c3ccnn3C)C2)c1` (stereo unspecified), 1.3%; under `Cc1cc(N2CCOCC2)ccc1NC(C)c1nc(C(C)C)no1` (stereo unspecified), -12.3%. The result for `Clc1ccc(Cc2nc(CNCCn3cccn3)cs2)cc1` reads -1.86%; that for `Cn1c(C2CC2)nc2c1CCN(CC(=O)Nc1ccncc1)C2`, -11.8%; that for `Fc1ccc(-c2nc(CNCCn3cccn3)cs2)cc1`, -11.2%. The result for `COCCCNc1c(-c2ccc(C)cc2)c(=O)c1=O` reads 12.5%. In the case of `Cc1ccc(CN(CCCn2ccnc2)Cc2cnn(C)c2)s1`, the cytotoxicity at 10 µM is -18%.

Turning to `OCC1(O)CCN(Cc2ccc(-c3cc[nH]n3)s2)CC1`, the cytotoxicity at 10 µM is -135%. As for `Cc1ccc(CN(Cc2ccncc2)C2CCN(C)CC2)s1`, the cytotoxicity at 10 µM came out at 7.39%.

As to `Cc1nccc(N2CCC(=O)N(Cc3ccc(F)cc3)C(C(C)C)C2)n1` (stereo unspecified), the cytotoxicity at 10 µM is -0.449%.
